Laboratory results from ChEMBL document CHEMBL4673214, “Synthesis and antibacterial bioactivities of cationic deacetyl linezolid amphiphiles” (Eur J Med Chem, 2018).

Assays:
[1] = Hemolytic activity in sheep RBC incubated for 1 hr; format: ADME, cell-based, Ovis aries, Erythrocyte; conditions: sheep red blood cells (erythrocytes)
In short: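 Sheep RBCs were resuspended at 5% in PBS and mixed 3:1 with serial dilutions (2560 to 5 µg/mL, pre-mixing levels), then incubated 1 h at 37 °C. After centrifugation, supernatant A540 was read. Hemolysis % was calculated as (A−A0)/(Atotal−A0)×100, with untreated RBCs as 0% and 0.1% Triton X-100 as total lysis.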

Enterobacteriaceae [2] = experiment: Antibacterial activity against NDM1 producing carbapenem-resistant Enterobacteriaceae clinical isolate 10 assessed as reduction in bacterial growth incubated for 16 to 20 hrs by CLSI-based broth microdilution method; format: functional; conditions: time 16-20 hrs
In short: (§1)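 Clinical isolates tested by broth microdilution in cation-adjusted Mueller-Hinton broth. Cultures grown 4-6 h (~10^8 CFU/mL) were diluted to ~10^6 CFU/mL and mixed 1:1 with compound serial dilutions made from 256 down to 0.5 µg/mL (pre-mixing). Plates held at 37 °C for 16-20 h, then read for growth. Each concentration run in duplicate, whole experiment at least twice.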

Enterobacteriaceae [3] = experiment: Antibacterial activity against NDM1 producing carbapenem-resistant Enterobacteriaceae clinical isolate 8 assessed as reduction in bacterial growth incubated for 16 to 20 hrs by CLSI-based broth microdilution method; format: functional; conditions: time 16-20 hrs; in short: as §1
Enterobacteriaceae [4] = experiment: Antibacterial activity against NDM1 producing carbapenem-resistant Enterobacteriaceae clinical isolate 7 assessed as reduction in bacterial growth incubated for 16 to 20 hrs by CLSI-based broth microdilution method; format: functional; conditions: time 16-20 hrs; in short: as §1
Enterobacteriaceae [5] = experiment: Antibacterial activity against NDM1 producing carbapenem-resistant Enterobacteriaceae clinical isolate 6 assessed as reduction in bacterial growth incubated for 16 to 20 hrs by CLSI-based broth microdilution method; format: functional; conditions: time 16-20 hrs; in short: as §1
Enterobacteriaceae [6] = experiment: Antibacterial activity against NDM1 producing carbapenem-resistant Enterobacteriaceae clinical isolate 5 assessed as reduction in bacterial growth incubated for 16 to 20 hrs by CLSI-based broth microdilution method; format: functional; conditions: time 16-20 hrs; in short: as §1
Enterobacteriaceae [7] = experiment: Antibacterial activity against NDM1 producing carbapenem-resistant Enterobacteriaceae clinical isolate 4 assessed as reduction in bacterial growth incubated for 16 to 20 hrs by CLSI-based broth microdilution method; format: functional; conditions: time 16-20 hrs; in short: as §1
Enterobacteriaceae [8] = experiment: Antibacterial activity against NDM1 producing carbapenem-resistant Enterobacteriaceae clinical isolate 3 assessed as reduction in bacterial growth incubated for 16 to 20 hrs by CLSI-based broth microdilution method; format: functional; conditions: time 16-20 hrs; in short: as §1
Enterobacteriaceae [9] = experiment: Antibacterial activity against NDM1 producing carbapenem-resistant Enterobacteriaceae clinical isolate 2 assessed as reduction in bacterial growth incubated for 16 to 20 hrs by CLSI-based broth microdilution method; format: functional; conditions: time 16-20 hrs; in short: as §1
Enterobacteriaceae [10] = experiment: Antibacterial activity against NDM1 producing carbapenem-resistant Enterobacteriaceae clinical isolate 1 assessed as reduction in bacterial growth incubated for 16 to 20 hrs by CLSI-based broth microdilution method; format: functional; conditions: time 16-20 hrs; in short: as §1
Klebsiella pneumoniae [11] = experiment: Antibacterial activity against carbapenem-resistant Klebsiella pneumoniae clinical isolate 10 assessed as reduction in bacterial growth incubated for 16 to 20 hrs by CLSI-based broth microdilution method; format: functional; conditions: time 16-20 hrs; in short: as §1
Klebsiella pneumoniae [12] = experiment: Antibacterial activity against carbapenem-resistant Klebsiella pneumoniae clinical isolate 9 assessed as reduction in bacterial growth incubated for 16 to 20 hrs by CLSI-based broth microdilution method; format: functional; conditions: time 16-20 hrs; in short: as §1
Klebsiella pneumoniae [13] = experiment: Antibacterial activity against carbapenem-resistant Klebsiella pneumoniae clinical isolate 8 assessed as reduction in bacterial growth incubated for 16 to 20 hrs by CLSI-based broth microdilution method; format: functional; conditions: time 16-20 hrs; in short: as §1
Klebsiella pneumoniae [14] = experiment: Antibacterial activity against carbapenem-resistant Klebsiella pneumoniae clinical isolate 7 assessed as reduction in bacterial growth incubated for 16 to 20 hrs by CLSI-based broth microdilution method; format: functional; conditions: time 16-20 hrs; in short: as §1
Klebsiella pneumoniae [15] = experiment: Antibacterial activity against carbapenem-resistant Klebsiella pneumoniae clinical isolate 6 assessed as reduction in bacterial growth incubated for 16 to 20 hrs by CLSI-based broth microdilution method; format: functional; conditions: time 16-20 hrs; in short: as §1
Klebsiella pneumoniae [16] = experiment: Antibacterial activity against carbapenem-resistant Klebsiella pneumoniae clinical isolate 5 assessed as reduction in bacterial growth incubated for 16 to 20 hrs by CLSI-based broth microdilution method; format: functional; conditions: time 16-20 hrs; in short: as §1
Klebsiella pneumoniae [17] = experiment: Antibacterial activity against carbapenem-resistant Klebsiella pneumoniae clinical isolate 4 assessed as reduction in bacterial growth incubated for 16 to 20 hrs by CLSI-based broth microdilution method; format: functional; conditions: time 16-20 hrs; in short: as §1
Klebsiella pneumoniae [18] = experiment: Antibacterial activity against carbapenem-resistant Klebsiella pneumoniae clinical isolate 3 assessed as reduction in bacterial growth incubated for 16 to 20 hrs by CLSI-based broth microdilution method; format: functional; conditions: time 16-20 hrs; in short: as §1
Klebsiella pneumoniae [19] = experiment: Antibacterial activity against carbapenem-resistant Klebsiella pneumoniae clinical isolate 2 assessed as reduction in bacterial growth incubated for 16 to 20 hrs by CLSI-based broth microdilution method; format: functional; conditions: time 16-20 hrs; in short: as §1
Staphylococcus aureus [20] = experiment: Antibacterial activity against methicillin-resistant Staphylococcus aureus clinical isolate 10 assessed as reduction in bacterial growth incubated for 16 to 20 hrs by CLSI-based broth microdilution method; format: functional; conditions: time 16-20 hrs; in short: as §1
Staphylococcus aureus [21] = experiment: Antibacterial activity against methicillin-resistant Staphylococcus aureus clinical isolate 9 assessed as reduction in bacterial growth incubated for 16 to 20 hrs by CLSI-based broth microdilution method; format: functional; conditions: time 16-20 hrs; in short: as §1
Staphylococcus aureus [22] = experiment: Antibacterial activity against methicillin-resistant Staphylococcus aureus clinical isolate 8 assessed as reduction in bacterial growth incubated for 16 to 20 hrs by CLSI-based broth microdilution method; format: functional; conditions: time 16-20 hrs; in short: as §1
Staphylococcus aureus [23] = experiment: Antibacterial activity against methicillin-resistant Staphylococcus aureus clinical isolate 7 assessed as reduction in bacterial growth incubated for 16 to 20 hrs by CLSI-based broth microdilution method; format: functional; conditions: time 16-20 hrs; in short: as §1
Enterobacteriaceae [24] = experiment: Antibacterial activity against NDM1 producing carbapenem-resistant Enterobacteriaceae clinical isolate 9 assessed as reduction in bacterial growth incubated for 16 to 20 hrs by CLSI-based broth microdilution method; format: functional; conditions: time 16-20 hrs; in short: as §1
Staphylococcus aureus [25] = experiment: Antibacterial activity against methicillin-resistant Staphylococcus aureus clinical isolate 6 assessed as reduction in bacterial growth incubated for 16 to 20 hrs by CLSI-based broth microdilution method; format: functional; conditions: time 16-20 hrs; in short: as §1
Staphylococcus aureus [26] = experiment: Antibacterial activity against methicillin-resistant Staphylococcus aureus clinical isolate 5 assessed as reduction in bacterial growth incubated for 16 to 20 hrs by CLSI-based broth microdilution method; format: functional; conditions: time 16-20 hrs; in short: as §1
Staphylococcus aureus [27] = experiment: Antibacterial activity against methicillin-resistant Staphylococcus aureus clinical isolate 4 assessed as reduction in bacterial growth incubated for 16 to 20 hrs by CLSI-based broth microdilution method; format: functional; conditions: time 16-20 hrs; in short: as §1
Staphylococcus aureus [28] = experiment: Antibacterial activity against methicillin-resistant Staphylococcus aureus clinical isolate 3 assessed as reduction in bacterial growth incubated for 16 to 20 hrs by CLSI-based broth microdilution method; format: functional; conditions: time 16-20 hrs; in short: as §1
Staphylococcus aureus [29] = experiment: Antibacterial activity against methicillin-resistant Staphylococcus aureus clinical isolate 2 assessed as reduction in bacterial growth incubated for 16 to 20 hrs by CLSI-based broth microdilution method; format: functional; conditions: time 16-20 hrs; in short: as §1
Staphylococcus aureus [30] = experiment: Antibacterial activity against methicillin-resistant Staphylococcus aureus clinical isolate 1 assessed as reduction in bacterial growth incubated for 16 to 20 hrs by CLSI-based broth microdilution method; format: functional; conditions: time 16-20 hrs; in short: as §1
Salmonella enterica = experiment: Antibacterial activity against Salmonella enterica ATCC 8387 assessed as reduction in bacterial growth incubated for 16 to 20 hrs by CLSI-based broth microdilution method; format: functional; conditions: time 16-20 hrs
In short: (§2)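 Broth microdilution following CLSI, in cation-adjusted Mueller-Hinton broth. Inoculum from a 4-6 h culture (~10^8 CFU/mL), diluted to ~10^6 CFU/mL. Water stocks were serially diluted in MHB (256 to 0.5 µg/mL) and mixed 1:1 with the inoculum. Plates ran 16-20 h at 37 °C. MIC was read visually. Each concentration was tested in duplicate, and the experiment was repeated at least twice.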

Escherichia coli = experiment: Antibacterial activity against Escherichia coli ATCC 25922 assessed as reduction in bacterial growth incubated 16 to 20 hrs by CLSI-based broth microdilution method; format: functional; conditions: time 16-20 hrs; in short: as §2
Enterococcus faecalis = experiment: Antibacterial activity against Enterococcus faecalis ATCC 29212 assessed as reduction in bacterial growth incubated 16 to 20 hrs by CLSI-based broth microdilution method; format: functional; conditions: time 16-20 hrs; in short: as §2
Klebsiella pneumoniae [31] = experiment: Antibacterial activity against carbapenem-resistant Klebsiella pneumoniae clinical isolate 1 assessed as reduction in bacterial growth incubated for 16 to 20 hrs by CLSI-based broth microdilution method; format: functional; conditions: time 16-20 hrs; in short: as §1
Staphylococcus aureus [32] = experiment: Antibacterial activity against Staphylococcus aureus ATCC 29213 assessed as reduction in bacterial growth incubated for 16 to 20 hrs by CLSI-based broth microdilution method; format: functional; conditions: time 16-20 hrs; in short: as §2
[33] = Solubility of the compound in water at room temperature; format: physicochemical; conditions: buffer

Row | SMILES | MIC (Enterobacteriaceae [2]) [µg/mL] | MIC (Enterobacteriaceae [3]) [µg/mL] | MIC (Enterobacteriaceae [4]) [µg/mL] | MIC (Enterobacteriaceae [5]) [µg/mL] | MIC (Enterobacteriaceae [6]) [µg/mL] | MIC (Enterobacteriaceae [7]) [µg/mL] | MIC (Enterobacteriaceae [8]) [µg/mL] | MIC (Enterobacteriaceae [9]) [µg/mL] | MIC (Enterobacteriaceae [10]) [µg/mL] | MIC (Klebsiella pneumoniae [11]) [µg/mL] | MIC (Klebsiella pneumoniae [12]) [µg/mL] | MIC (Klebsiella pneumoniae [13]) [µg/mL] | MIC (Klebsiella pneumoniae [14]) [µg/mL] | MIC (Klebsiella pneumoniae [15]) [µg/mL] | MIC (Klebsiella pneumoniae [16]) [µg/mL] | MIC (Klebsiella pneumoniae [17]) [µg/mL] | MIC (Klebsiella pneumoniae [18]) [µg/mL] | MIC (Klebsiella pneumoniae [19]) [µg/mL] | MIC (Staphylococcus aureus [20]) [µg/mL] | MIC (Staphylococcus aureus [21]) [µg/mL] | also measured
1 | CCCCCCCCCCCCCC[N+](C)(C)CC(=O)NC[C@H]1CN(c2ccc(N3CCOCC3)c(F)c2)C(=O)O1.[Cl-] | 16 | 16 | 16 | 32 | 32 | 64 | 32 | > 64 | > 64 | 32 | 32 | 32 | 32 | 32 | 32 | 32 | 16 | 32 | 8 | 2 | HC50 at 1 h [1]: 60 µg/mL; MIC (Staphylococcus aureus [22]): 4 µg/mL; MIC (Staphylococcus aureus [23]): 2 µg/mL; MIC (Enterobacteriaceae [24]): 16 µg/mL; MIC (Staphylococcus aureus [25]): 2 µg/mL; MIC (Staphylococcus aureus [26]): 4 µg/mL; MIC (Staphylococcus aureus [27]): 4 µg/mL; MIC (Staphylococcus aureus [28]): 2 µg/mL; MIC (Staphylococcus aureus [29]): 16 µg/mL; MIC (Staphylococcus aureus [30]): 4 µg/mL; MIC (Salmonella enterica): 16 µg/mL; MIC (Escherichia coli): 16 µg/mL; MIC (Enterococcus faecalis): 4 µg/mL; MIC (Klebsiella pneumoniae [31]): 32 µg/mL; MIC (Staphylococcus aureus [32]): 4 µg/mL; solubility [33]: Soluble
2 | CCCCCCCCCCCC[N+](C)(C)CC(=O)NC[C@H]1CN(c2ccc(N3CCOCC3)c(F)c2)C(=O)O1.[Cl-] | 32 | 16 | 32 | 16 | 32 | 64 | 64 | > 64 | > 64 | 64 | 64 | 32 | 64 | 32 | 64 | 64 | 64 | 32 | 8 | 8 | MIC (Staphylococcus aureus [22]): 8 µg/mL; MIC (Staphylococcus aureus [23]): 4 µg/mL; MIC (Enterobacteriaceae [24]): 16 µg/mL; MIC (Staphylococcus aureus [25]): 4 µg/mL; MIC (Staphylococcus aureus [26]): 4 µg/mL; MIC (Staphylococcus aureus [27]): 16 µg/mL; MIC (Staphylococcus aureus [28]): 2 µg/mL; MIC (Staphylococcus aureus [29]): 8 µg/mL; MIC (Staphylococcus aureus [30]): 4 µg/mL; MIC (Salmonella enterica): 16 µg/mL; MIC (Escherichia coli): 16 µg/mL; MIC (Enterococcus faecalis): 4 µg/mL; MIC (Klebsiella pneumoniae [31]): 32 µg/mL; MIC (Staphylococcus aureus [32]): 8 µg/mL; solubility [33]: Soluble
